SMILES strings stand for the structures.

Our source for the inhibition and fold change (FC) values is ChEMBL document CHEMBL5653631, “A Potent and Selective ULK1 Inhibitor Suppresses Autophagy and Sensitizes Cancer Cells to Nutrient Stress” (iScience, 2018).

For assay [1], the target named is Tyrosine-protein kinase Fer (Homo sapiens) (UniProt P16591). Briefly: Inhibition of human recombinant FER at 40 nM in presence of ATP by radiometric assay relative to control.
For assay [2], the target named is Mitogen-activated protein kinase kinase kinase 9 (Homo sapiens) (UniProt P80192). Description: Inhibition of human recombinant MLK1 at 40 nM in presence of ATP by radiometric assay relative to control.
Chain of Mitogen-activated protein kinase kinase kinase 9 (Homo sapiens) (P80192 whole entry, looked up): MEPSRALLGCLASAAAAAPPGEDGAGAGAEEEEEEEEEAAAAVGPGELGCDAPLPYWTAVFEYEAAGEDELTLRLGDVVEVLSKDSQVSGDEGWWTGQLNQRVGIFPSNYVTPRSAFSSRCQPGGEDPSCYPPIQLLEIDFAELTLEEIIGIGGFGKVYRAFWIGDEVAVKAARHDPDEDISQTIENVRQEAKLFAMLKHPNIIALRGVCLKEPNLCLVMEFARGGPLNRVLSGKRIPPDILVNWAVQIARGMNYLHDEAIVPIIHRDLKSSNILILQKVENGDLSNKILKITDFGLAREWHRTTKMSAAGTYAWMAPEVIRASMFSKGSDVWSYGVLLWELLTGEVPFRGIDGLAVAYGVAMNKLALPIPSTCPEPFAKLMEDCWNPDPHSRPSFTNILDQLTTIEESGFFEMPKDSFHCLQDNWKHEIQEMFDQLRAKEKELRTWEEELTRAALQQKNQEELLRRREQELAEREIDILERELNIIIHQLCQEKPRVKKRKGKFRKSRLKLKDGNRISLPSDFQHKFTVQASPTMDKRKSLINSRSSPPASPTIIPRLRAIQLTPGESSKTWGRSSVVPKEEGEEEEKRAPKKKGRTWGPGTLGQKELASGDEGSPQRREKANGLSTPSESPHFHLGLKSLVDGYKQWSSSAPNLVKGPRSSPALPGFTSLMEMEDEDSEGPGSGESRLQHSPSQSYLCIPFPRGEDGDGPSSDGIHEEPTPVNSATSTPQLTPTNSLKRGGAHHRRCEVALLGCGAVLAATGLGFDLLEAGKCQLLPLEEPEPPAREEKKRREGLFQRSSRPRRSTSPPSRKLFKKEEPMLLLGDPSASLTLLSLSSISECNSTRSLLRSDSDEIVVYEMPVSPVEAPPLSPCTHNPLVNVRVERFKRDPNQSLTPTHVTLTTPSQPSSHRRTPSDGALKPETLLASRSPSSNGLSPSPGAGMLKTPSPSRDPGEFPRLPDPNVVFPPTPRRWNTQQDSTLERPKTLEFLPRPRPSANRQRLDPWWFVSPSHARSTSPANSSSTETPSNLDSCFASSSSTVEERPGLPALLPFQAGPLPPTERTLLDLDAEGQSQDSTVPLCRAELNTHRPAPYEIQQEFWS
The target in assay [3] is STE20-like serine/threonine-protein kinase (Homo sapiens) (UniProt Q9H2G2). Description: Inhibition of human recombinant SLK at 40 nM in presence of ATP by radiometric assay relative to control.
For assay [4], the target named is Serine/threonine-protein kinase Chk2 (Homo sapiens) (UniProt O96017). Description: Inhibition of human recombinant CHK2 at 40 nM in presence of ATP by radiometric assay relative to control.
Chain of Serine/threonine-protein kinase Chk2 (Homo sapiens) (O96017 whole entry): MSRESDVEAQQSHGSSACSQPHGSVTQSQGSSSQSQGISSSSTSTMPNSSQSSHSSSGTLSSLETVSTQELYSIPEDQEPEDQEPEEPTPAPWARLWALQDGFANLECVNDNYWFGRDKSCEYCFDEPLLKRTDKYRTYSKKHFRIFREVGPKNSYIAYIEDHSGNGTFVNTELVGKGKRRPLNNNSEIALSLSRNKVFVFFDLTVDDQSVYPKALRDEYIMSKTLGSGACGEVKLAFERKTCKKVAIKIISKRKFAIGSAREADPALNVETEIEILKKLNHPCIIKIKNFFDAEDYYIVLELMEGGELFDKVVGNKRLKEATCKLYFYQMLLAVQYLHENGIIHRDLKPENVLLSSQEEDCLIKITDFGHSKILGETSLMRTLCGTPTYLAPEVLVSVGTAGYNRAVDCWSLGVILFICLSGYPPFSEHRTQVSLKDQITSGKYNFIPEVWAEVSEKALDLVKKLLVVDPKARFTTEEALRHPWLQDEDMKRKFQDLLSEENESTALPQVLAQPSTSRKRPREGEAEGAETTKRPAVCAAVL
Assay [5] has as its target Fibroblast growth factor receptor 2 (Homo sapiens) (UniProt P21802). Description: Inhibition of human recombinant FGFR2 at 40 nM related to control ULK1.
Assay [6] has as its target Homeodomain-interacting protein kinase 2 (Homo sapiens) (UniProt Q9H2X6). Briefly: Inhibition of human recombinant HIPK2 at 40 nM in presence of ATP by radiometric assay relative to control.
The target of assay [7] is T1, Aurora kinase C (Homo sapiens) (UniProt Q9UQB9).
T1 sequence (whole entry): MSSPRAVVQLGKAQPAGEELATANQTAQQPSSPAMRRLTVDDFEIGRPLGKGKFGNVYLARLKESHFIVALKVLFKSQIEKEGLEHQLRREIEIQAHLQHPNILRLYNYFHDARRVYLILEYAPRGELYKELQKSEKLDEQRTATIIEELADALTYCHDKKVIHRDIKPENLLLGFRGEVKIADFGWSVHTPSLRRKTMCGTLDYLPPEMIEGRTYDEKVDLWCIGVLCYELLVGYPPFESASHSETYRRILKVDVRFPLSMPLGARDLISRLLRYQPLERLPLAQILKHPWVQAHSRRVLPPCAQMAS
Description: Inhibition of human recombinant AurC at 40 nM in presence of ATP by radiometric assay relative to control. In short, it runs like this:
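Part of a radiometric in vitro activity panel of 327 recombinant human kinases. Each kinase was tested in duplicate at one inhibitor concentration. Activity remaining was expressed as a percentage of the vehicle control, and percent inhibition was taken as 100 minus that value.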

The target in assay [8] is T2, Serine/threonine-protein kinase Nek1 (Homo sapiens) (UniProt Q96PY6).
T2 sequence (whole entry): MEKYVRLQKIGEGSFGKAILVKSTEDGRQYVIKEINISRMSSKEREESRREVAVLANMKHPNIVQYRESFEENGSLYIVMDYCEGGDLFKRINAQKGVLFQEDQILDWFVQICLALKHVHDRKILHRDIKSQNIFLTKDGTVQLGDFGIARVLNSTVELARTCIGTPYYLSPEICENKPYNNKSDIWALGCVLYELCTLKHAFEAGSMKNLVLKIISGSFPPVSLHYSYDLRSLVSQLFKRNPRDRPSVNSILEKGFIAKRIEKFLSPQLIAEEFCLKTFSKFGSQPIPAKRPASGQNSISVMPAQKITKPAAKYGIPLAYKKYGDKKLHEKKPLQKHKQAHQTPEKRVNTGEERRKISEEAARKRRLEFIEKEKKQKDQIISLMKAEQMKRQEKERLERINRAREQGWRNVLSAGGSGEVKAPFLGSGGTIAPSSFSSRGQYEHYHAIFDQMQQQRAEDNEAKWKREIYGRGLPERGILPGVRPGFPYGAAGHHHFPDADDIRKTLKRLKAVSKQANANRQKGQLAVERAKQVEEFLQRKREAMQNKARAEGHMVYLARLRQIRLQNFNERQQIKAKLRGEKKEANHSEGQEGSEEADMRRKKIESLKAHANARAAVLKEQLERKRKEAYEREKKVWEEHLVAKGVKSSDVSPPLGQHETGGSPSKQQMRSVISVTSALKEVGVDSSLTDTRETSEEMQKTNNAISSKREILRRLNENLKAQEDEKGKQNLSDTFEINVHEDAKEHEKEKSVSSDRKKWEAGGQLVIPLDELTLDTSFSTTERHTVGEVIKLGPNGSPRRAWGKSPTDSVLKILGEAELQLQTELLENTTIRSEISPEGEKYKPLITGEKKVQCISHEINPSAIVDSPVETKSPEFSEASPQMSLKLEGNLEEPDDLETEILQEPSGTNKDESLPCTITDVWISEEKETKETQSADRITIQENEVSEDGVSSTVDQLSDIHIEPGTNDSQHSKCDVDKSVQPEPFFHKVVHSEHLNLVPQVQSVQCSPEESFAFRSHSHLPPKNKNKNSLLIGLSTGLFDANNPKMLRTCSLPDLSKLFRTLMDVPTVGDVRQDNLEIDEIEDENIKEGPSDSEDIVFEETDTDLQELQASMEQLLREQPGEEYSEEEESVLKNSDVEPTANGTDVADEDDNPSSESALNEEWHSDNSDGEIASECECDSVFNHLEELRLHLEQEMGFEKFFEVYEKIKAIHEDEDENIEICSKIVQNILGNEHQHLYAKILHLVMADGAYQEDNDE
Briefly: Inhibition of human recombinant NEK1 at 40 nM in presence of ATP by radiometric assay relative to control.

The target of assay [9] is Dual specificity mitogen-activated protein kinase kinase 2 (Homo sapiens) (UniProt P36507). Description: Inhibition of human recombinant MAP2K2 at 40 nM in presence of ATP by radiometric assay relative to control.
For assay [10], the target named is Proto-oncogene tyrosine-protein kinase ROS (Homo sapiens) (UniProt P08922). Description: Inhibition of human recombinant ROS at 500 nM related to control ULK1.
Assay [11] addresses TGF-beta receptor type-2 (Homo sapiens) (UniProt P37173). Description: Inhibition of human recombinant TGFbR2 at 500 nM related to control ULK1.

Chain of Homeodomain-interacting protein kinase 2 (Homo sapiens) (Q9H2X6 whole entry, looked up): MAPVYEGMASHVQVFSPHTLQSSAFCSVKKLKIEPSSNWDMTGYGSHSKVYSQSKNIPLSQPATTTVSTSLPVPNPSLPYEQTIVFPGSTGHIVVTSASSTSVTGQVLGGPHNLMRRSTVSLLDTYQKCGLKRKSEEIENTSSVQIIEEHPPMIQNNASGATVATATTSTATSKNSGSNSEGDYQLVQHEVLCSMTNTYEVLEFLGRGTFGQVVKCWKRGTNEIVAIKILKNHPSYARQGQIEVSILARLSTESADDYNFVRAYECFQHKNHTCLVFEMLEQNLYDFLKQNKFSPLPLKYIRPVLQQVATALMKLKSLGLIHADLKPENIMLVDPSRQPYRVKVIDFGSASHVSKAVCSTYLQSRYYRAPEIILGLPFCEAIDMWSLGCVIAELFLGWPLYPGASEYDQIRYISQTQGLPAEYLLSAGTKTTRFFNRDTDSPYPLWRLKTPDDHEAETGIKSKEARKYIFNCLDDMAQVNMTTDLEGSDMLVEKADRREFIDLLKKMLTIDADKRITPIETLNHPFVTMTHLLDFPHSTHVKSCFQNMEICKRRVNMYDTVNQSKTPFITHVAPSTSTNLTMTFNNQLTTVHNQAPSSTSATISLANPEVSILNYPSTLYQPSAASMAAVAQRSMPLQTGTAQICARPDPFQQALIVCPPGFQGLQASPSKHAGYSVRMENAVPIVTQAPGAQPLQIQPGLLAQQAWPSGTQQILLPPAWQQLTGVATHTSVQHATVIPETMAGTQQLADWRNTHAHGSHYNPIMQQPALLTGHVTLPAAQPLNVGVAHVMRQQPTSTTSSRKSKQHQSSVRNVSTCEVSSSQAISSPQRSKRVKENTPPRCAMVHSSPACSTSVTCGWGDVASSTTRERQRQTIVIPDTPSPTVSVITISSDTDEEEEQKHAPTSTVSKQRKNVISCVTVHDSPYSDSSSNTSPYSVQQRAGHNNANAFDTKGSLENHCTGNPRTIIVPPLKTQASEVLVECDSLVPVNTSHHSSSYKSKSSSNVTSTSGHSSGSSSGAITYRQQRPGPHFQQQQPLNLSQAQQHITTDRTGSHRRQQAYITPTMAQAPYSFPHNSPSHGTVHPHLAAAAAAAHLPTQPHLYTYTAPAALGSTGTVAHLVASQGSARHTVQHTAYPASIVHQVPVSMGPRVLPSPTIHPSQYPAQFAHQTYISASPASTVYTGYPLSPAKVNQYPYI
Chain of TGF-beta receptor type-2 (Homo sapiens) (P37173 whole entry): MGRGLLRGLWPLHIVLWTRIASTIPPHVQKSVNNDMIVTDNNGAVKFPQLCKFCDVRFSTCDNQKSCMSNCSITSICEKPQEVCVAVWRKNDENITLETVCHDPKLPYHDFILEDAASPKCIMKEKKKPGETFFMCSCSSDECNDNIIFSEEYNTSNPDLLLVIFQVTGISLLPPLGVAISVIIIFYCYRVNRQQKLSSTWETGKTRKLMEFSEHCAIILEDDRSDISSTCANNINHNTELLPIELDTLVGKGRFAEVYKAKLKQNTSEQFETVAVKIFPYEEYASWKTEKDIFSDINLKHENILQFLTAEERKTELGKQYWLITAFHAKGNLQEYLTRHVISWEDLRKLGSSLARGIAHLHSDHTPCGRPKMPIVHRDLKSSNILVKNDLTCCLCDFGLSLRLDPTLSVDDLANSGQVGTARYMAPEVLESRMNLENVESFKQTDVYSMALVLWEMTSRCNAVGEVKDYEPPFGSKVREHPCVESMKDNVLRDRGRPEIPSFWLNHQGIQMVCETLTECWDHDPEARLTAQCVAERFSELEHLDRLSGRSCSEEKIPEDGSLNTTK
Chain of Tyrosine-protein kinase Fer (Homo sapiens) (P16591 whole entry, looked up): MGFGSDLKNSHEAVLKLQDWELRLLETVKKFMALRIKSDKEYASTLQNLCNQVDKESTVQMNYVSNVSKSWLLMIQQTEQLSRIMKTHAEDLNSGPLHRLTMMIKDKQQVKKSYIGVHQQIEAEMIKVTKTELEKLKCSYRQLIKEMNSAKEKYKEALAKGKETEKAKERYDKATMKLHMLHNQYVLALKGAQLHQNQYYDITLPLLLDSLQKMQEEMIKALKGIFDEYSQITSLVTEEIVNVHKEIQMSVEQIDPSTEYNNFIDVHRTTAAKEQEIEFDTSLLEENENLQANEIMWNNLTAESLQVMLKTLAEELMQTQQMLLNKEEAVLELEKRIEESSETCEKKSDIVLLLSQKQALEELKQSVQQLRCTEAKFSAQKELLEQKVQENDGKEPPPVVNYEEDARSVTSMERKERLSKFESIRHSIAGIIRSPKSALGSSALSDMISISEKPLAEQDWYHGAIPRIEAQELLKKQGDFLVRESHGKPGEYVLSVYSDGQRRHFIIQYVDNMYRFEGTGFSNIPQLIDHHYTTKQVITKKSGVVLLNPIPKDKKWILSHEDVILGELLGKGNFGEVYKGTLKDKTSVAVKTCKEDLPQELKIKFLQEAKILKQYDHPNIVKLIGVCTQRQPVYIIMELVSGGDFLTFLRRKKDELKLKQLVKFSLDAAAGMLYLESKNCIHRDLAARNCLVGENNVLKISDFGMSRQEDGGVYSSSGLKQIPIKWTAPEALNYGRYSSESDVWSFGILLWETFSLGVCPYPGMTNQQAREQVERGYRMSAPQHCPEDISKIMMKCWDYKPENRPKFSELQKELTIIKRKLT
Chain of Fibroblast growth factor receptor 2 (Homo sapiens) (P21802 22-821 limits assumed): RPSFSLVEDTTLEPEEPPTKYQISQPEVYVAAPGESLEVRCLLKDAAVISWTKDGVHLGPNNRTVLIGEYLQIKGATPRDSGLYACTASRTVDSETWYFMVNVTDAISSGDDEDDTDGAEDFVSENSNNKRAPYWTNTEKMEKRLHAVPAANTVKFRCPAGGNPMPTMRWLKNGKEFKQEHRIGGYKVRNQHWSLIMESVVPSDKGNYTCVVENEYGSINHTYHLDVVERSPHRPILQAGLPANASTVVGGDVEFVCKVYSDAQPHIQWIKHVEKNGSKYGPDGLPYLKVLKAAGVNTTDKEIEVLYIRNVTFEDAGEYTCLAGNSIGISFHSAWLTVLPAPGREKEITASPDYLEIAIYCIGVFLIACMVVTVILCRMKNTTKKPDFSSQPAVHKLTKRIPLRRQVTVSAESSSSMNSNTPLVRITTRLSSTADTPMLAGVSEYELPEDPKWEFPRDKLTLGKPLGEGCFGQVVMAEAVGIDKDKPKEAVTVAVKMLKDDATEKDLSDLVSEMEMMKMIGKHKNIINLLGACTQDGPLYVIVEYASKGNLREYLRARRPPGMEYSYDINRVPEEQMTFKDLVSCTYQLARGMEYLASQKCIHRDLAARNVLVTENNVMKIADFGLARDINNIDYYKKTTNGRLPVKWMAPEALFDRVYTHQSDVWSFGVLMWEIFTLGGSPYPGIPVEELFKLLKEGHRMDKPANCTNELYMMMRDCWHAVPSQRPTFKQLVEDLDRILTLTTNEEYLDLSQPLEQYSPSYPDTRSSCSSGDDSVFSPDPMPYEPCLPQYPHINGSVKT

A word on the inhibition: it is the percentage by which the read-out fell short of the control. With `O=C(N[C@@H](C1CC1)C(F)(F)F)c1cc(-c2cnn3cc(-c4ccc(F)cc4)cnc23)cs1`, the inhibition in assay [1] turned out to be 0%; in assay [2], 7%; in [3], 0%; in [4], 0%; in assay [6], 0%; in [7] it was 0%. The inhibition in [8] and in [9] was 0% each time. In addition, the fold change (FC) in assay [5] was 0.

Take `CNC(=O)c1ccccc1Oc1nc(Nc2cc(OC)c(OC)c(OC)c2)ncc1Br`: the results for the fold change (FC) in assay [10] and in [11] were 0 and 0.03, respectively.
